Broadly, the IC50 is the concentration that gives 50% inhibition. A lower IC50 goes with greater potency in that assay. As a reminder, the EC50 is the concentration giving half of the maximal effect. In general, CC50 refers to the concentration at which the toxic effect on the cells reaches its halfway point. Higher therefore signals lower toxicity to the cells.

Data set [1] concerns the target Human immunodeficiency virus type 1 integrase (Human immunodeficiency virus 1) (UniProt Q7ZJM1).
The target in data set [2] is Human immunodeficiency virus type 1 integrase (Human immunodeficiency virus 1, UniProt Q7ZJM1). Description: Inhibition of HIV-1 integrase after 1 hr by ELISA.
Human immunodeficiency virus type 1 integrase, sequence (Q7ZJM1 whole entry): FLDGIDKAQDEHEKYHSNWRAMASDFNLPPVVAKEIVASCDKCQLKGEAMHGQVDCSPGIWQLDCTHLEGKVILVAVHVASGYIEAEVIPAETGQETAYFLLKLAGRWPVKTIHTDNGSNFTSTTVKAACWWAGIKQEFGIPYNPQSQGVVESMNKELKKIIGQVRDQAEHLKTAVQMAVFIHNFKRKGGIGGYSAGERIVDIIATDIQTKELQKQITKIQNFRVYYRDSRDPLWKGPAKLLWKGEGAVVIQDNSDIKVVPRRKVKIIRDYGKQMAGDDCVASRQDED
Data set [3] in a line: Selectivity index, ratio of CC50 for human MT4 cells to EC50 for HIV13B. In kind it is toxicity, cell-based. The note with it: read-out: Ratio CC50/EC50. The essentials: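 Index calculated as CC50/EC50. CC50 is the concentration reducing MT-4 viability by 50%. EC50 is 50% protection against HIV-1 IIIB CPE after infection with 100–300 CCID50, across five-fold serial dilutions. Both are read by MTT assay.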

The test system of data set [4] is Human immunodeficiency virus 1. Nature of the data set: Antiviral activity against HIV1 3B infected in human MT4 cells assessed as inhibition of virus-induced cytopathic effect by MTT assay. In kind it is functional, organism-based. The note with it: Human immunodeficiency virus 1, 3B. The essentials: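 HIV-1 IIIB stock titrated on MT-4 cells to set CCID50. MT-4 cells infected with 100–300 CCID50 in presence of five-fold serial drug dilutions. Viability read by MTT reduction to formazan, measured spectrophotometrically. EC50 is concentration giving 50% protection against viral CPE. Values are averages ± SD.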
(In general: Cytopathic effects are the visible damage that an infection or toxin causes in cultured cells.)

The nature of data set [5]: Cytotoxicity against human MT4 cells by MTT assay. In kind it is cell-based. The essentials:
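MT-4 cell viability read by MTT reduction to formazan by mitochondrial dehydrogenase, measured spectrophotometrically, across drug dilutions. CC50 is concentration reducing MT-4 viability by 50%. Values are averages ± SD.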
(Tetrazolium dyes change colour on reduction, which living cells bring about.)

Human immunodeficiency virus type 1 integrase (Human immunodeficiency virus 1), sequence (Q7ZJM1 as listed by the source): as the sequence (Q7ZJM1 whole entry) above

For the compound `CCOC(=O)/C(O)=C/C(=O)c1cn(Cc2ccc(F)cc2)c2c(OC)ccc(OC)c12`, in data set [1], the C50 was found to be 0.66 µM.

In data set [2], `CCOC(=O)/C(O)=C/C(=O)c1cn(Cc2ccc(F)cc2)c2cc(OC)cc(OC)c12` came in with an IC50 of 2.79 µM. In data set [1], this compound yielded a C50 of 1.29 µM. Besides, in data set [3], the selectivity ratio is 22. Further, the concentration for a half-maximal effect (EC50) in data set [4] came out at 2.48 µM. Besides, in data set [5], the midpoint of cytotoxicity, the CC50, lay at 55.4 µM.

In the case of `Cc1nnc(C(=O)NC(C)(C)c2nc(C(=O)NCc3ccc(F)cc3)c(O)c(=O)n2C)o1`, in data set [5], the CC50 was above 18 µM.

Consider `CCOC(=O)/C(O)=C/C(=O)c1cn(Cc2ccc(F)cc2)c2c(OC)cc(OC)cc12`, for which, in data set [2], the IC50 turned out to be 18.1 µM. The C50 in data set [1] stood at 34.9 µM. The selectivity ratio in data set [3] was below 1. The EC50 in data set [4] is above 62.1 µM. This compound displayed a CC50 in data set [5] of 62.1 µM.

The compound `CCOC(=O)/C(O)=C/C(=O)c1cn(Cc2ccc(F)cc2)c2c(OC)c(OC)ccc12` came in with an IC50 in data set [2] of 7.41 µM. Moreover, the C50 in data set [1] is 17.4 µM. Further, the selectivity ratio in data set [3] came to 11. Also, the EC50 in data set [4] came out at 10.4 µM. For the same compound, in data set [5], the CC50 was 119 µM.

Regarding `COc1cc(OC)c2c(C(=O)/C=C(\O)C(=O)O)cn(Cc3ccc(F)cc3)c2c1`, the midpoint of inhibition in data set [2], the IC50, lay at 0.47 µM. This compound also came in with a C50 in data set [1] of 0.28 µM. Moreover, the selectivity ratio in data set [3] stood at 6. The EC50 in data set [4] came to 3.2 µM. Further, in data set [5], the CC50 was determined as 20.7 µM.

With `COc1ccc2c(c(C(=O)/C=C(\O)C(=O)O)cn2Cc2ccc(F)cc2)c1OC`, the IC50 in data set [2] stood at 1.45 µM. In addition, the C50 in data set [1] amounted to 0.047 µM. The selectivity ratio in data set [3] came out at 104. Moreover, in data set [4], the EC50 amounted to 1.21 µM. The CC50 in data set [5] turned out to be 126 µM.

In data set [1], `COc1cccc2c1c(C(=O)/C=C(\O)C(=O)O)cn2Cc1ccc(F)cc1` yielded a C50 of 0.14 µM. In addition, the selectivity ratio in data set [3] is 70.

Take `COc1ccc2c(C(=O)/C=C(\O)C(=O)O)cn(Cc3ccc(F)cc3)c2c1OC`: the 50% inhibitory concentration (IC50) in data set [2] amounted to 3.55 µM. Also, the C50 in data set [1] came to 6.37 µM. Further, the selectivity ratio in data set [3] was found to be 9. Besides, the EC50 in data set [4] was 14.7 µM. Further, in data set [5], half-maximal cytotoxicity (CC50) was put at 130 µM.

With `COc1cc(OC)c2c(c1)c(C(=O)/C=C(\O)C(=O)O)cn2Cc1ccc(F)cc1`, half-maximal inhibition in data set [2] (IC50) required 0.251 µM. In data set [1], this compound returned a C50 of 0.006 µM. Further, in data set [3], the selectivity ratio was 7. Further, the EC50 in data set [4] stood at 8.51 µM. The compound also came in with a CC50 in data set [5] of 58.5 µM.

With `CCOC(=O)/C(O)=C/C(=O)c1cn(Cc2ccc(F)cc2)c2cc(OC)c(OC)cc12`, the IC50 in data set [2] is 4.4 µM. The compound also yielded a C50 in data set [1] of 7.69 µM. Also, in data set [3], the selectivity ratio is below 1. Moreover, in data set [4], the EC50 is above 21.8 µM. Moreover, in data set [5], half-maximal cytotoxicity (CC50) was put at 21.8 µM.

In turn, `COc1cc2c(C(=O)/C=C(\O)C(=O)O)cn(Cc3ccc(F)cc3)c2cc1OC` showed an IC50 in data set [2] of 0.547 µM. Besides, in data set [1], the C50 turned out to be 0.119 µM. The selectivity ratio in data set [3] turned out to be 6. In addition, in data set [4], the EC50 was found to be 10.5 µM. In data set [5], the CC50 stood at 65.5 µM.

With `CCOC(=O)/C(O)=C/C(=O)c1cn(Cc2ccc(F)cc2)c2ccc(OC)c(OC)c12`, the IC50 in data set [2] worked out at 0.9 µM. The C50 in data set [1] is 0.015 µM. In data set [3], the selectivity ratio was determined as 28. Further, the EC50 in data set [4] worked out at 3.96 µM. The compound also returned a CC50 in data set [5] of 111 µM.

The values are drawn from ChEMBL document CHEMBL1667799, “HIV-1 integrase strand-transfer inhibitors: design, synthesis and molecular modeling investigation” (Eur J Med Chem, 2011).
